Reference: ChEMBL document CHEMBL1772996, “Bioactive constituents from the roots of Panax japonicus var. major and development of a LC-MS/MS method for distinguishing between natural and artifactual compounds” (J Nat Prod, 2011)
In brackets after ≈: the same amount, converted by molar mass. Activity calls are given as the source filed them. The rule behind the calls is not given here.

Columns and labels:
Neutrophil [1] = assay: Inhibition of fMLP/CB-activated human neutrophil degranulation assessed as inhibition of elastase release at 30 uM using MeO-Suc-Ala-Ala-Pro-Val-p-nitroanilide as a substrate after 5 mins relative to control; format: functional
Outline: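 Isolated human neutrophils (dextran sedimentation, Ficoll Hypaque, hypotonic erythrocyte lysis; >98% viable by trypan blue) at 5×10^5/mL in Ca2+-free HBSS pH 7.4 with 100 μM MeO-Suc-Ala-Ala-Pro-Val-p-nitroanilide. Equilibrated 37 °C 2 min, compound 5 min, then activated with 100 nM fMLP plus 0.5 μg/mL CB. A405 monitored continuously. Expressed as % of initial elastase release rate in drug-free fMLP/CB control; mean ± S.E.M., n = 3–4.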

Neutrophil [2] = assay: Inhibition of fMLP/CB-stimulated superoxide anion generation in human neutrophils; format: functional, cell-based
Outline: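 Isolated human neutrophils (dextran sedimentation, Ficoll Hypaque, hypotonic lysis; >98% viable) with 0.5 mg/mL ferricytochrome c and 1 mM Ca2+, 37 °C 2 min, compound 5 min; CB 1 μg/mL 3 min, then 100 nM FMLP 10 min; SOD-inhibitable cytochrome c reduction followed continuously at 550 nm with stirring; mean ± S.E.M., n = 3–4; top concentration 30 μM.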

DU-145 = assay: Cytotoxicity against human DU145 cells assessed as growth inhibition after 3 days by sulforhodamine B assay; format: functional
KB = assay: Cytotoxicity against human KB cells assessed as growth inhibition after 3 days by sulforhodamine B assay; format: functional
HCT-8 = assay: Cytotoxicity against human HCT8 cells assessed as growth inhibition after 3 days by sulforhodamine B assay; format: functional, cell-based
A549 = assay: Cytotoxicity against human A549 cells assessed as growth inhibition after 3 days by sulforhodamine B assay; format: functional, cell-based
Neutrophil [3] = assay: Inhibition of fMLP/CB-stimulated superoxide anion generation in human neutrophils at 30 uM relative to control; format: functional
Outline: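 Neutrophils isolated by dextran sedimentation, Ficoll Hypaque and hypotonic lysis, kept in Ca2+-free HBSS pH 7.4 at 4 °C. Given 0.5 mg/mL ferricytochrome c and 1 mM Ca2+, equilibrated 37 °C 2 min, compound 5 min. CB 1 μg/mL for 3 min, then 100 nM fMLP for 10 min. SOD-inhibitable ferricytochrome c reduction followed at 550 nm with stirring; mean ± S.E.M., n = 3–4.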

Neutrophil [4] = assay: Inhibition of fMLP/CB-activated human neutrophil degranulation assessed as inhibition of elastase release using MeO-Suc-Ala-Ala-Pro-Val-p-nitroanilide as a substrate after 5 mins; format: functional, cell-based
Outline: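 Neutrophils from dextran sedimentation, Ficoll Hypaque centrifugation and hypotonic erythrocyte lysis (>98% viable by trypan blue), held in Ca2+-free HBSS pH 7.4 at 4 °C; 5×10^5/mL cells with 100 μM substrate equilibrated 37 °C 2 min, compound 5 min, then 100 nM FMLP plus 0.5 μg/mL CB; A405 monitored continuously; expressed as % of initial rate in drug-free activated control; mean ± S.E.M., n = 3–4; top concentration 30 μM.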

| SMILES | inhibition at 30 µM (Neutrophil [1]) | IC50 (Neutrophil [2]) | growth inhibition (GI) (DU-145) | growth inhibition (GI) (KB) | growth inhibition (GI) (HCT-8) | growth inhibition (GI) (A549) | inhibition at 30 µM (Neutrophil [3]) | IC50 (Neutrophil [4]) | GI50 (DU-145; DU-145, 72 h) | GI50 (KB; 72 h) |
| --- | --- | --- | --- | --- | --- | --- | --- | --- | --- | --- |
| CCCCOC(=O)[C@H]1O[C@@H](O[C@H]2CC[C@]3(C)[C@H]4CC=C5[C@@H]6CC(C)(C)CC[C@]6(C(=O)O[C@@H]6O[C@H](CO)[C@@H](O)[C@H](O)[C@H]6O)CC[C@@]5(C)[C@]4(C)CC[C@H]3C2(C)C)[C@H](O[C@@H]2OC[C@@H](O)[C@H](O)[C@H]2O)[C@@H](O)[C@@H]1O | 20% | 21.2 µM | inactive | inactive | inactive | inactive |  |  |  |  |
| CC1(C)CC[C@]2(C(=O)O[C@@H]3O[C@H](CO)[C@@H](O)[C@H](O)[C@H]3O)CC[C@]3(C)C(=CC[C@@H]4[C@@]5(C)CC[C@H](O[C@@H]6O[C@H](C(=O)O)[C@@H](O[C@@H]7O[C@@H](CO)[C@H](O)[C@H]7O)[C@H](O)[C@H]6O)C(C)(C)[C@@H]5CC[C@]43C)[C@@H]2C1 | 27.6% |  | inactive | inactive | inactive | inactive | 14.6% |  |  |  |
| COC(=O)[C@H]1O[C@@H](O[C@H]2CC[C@]3(C)[C@H]4CC=C5[C@@H]6CC(C)(C)CC[C@]6(C(=O)O[C@@H]6O[C@H](CO)[C@@H](O)[C@H](O)[C@H]6O)CC[C@@]5(C)[C@]4(C)CC[C@H]3C2(C)C)[C@H](O)[C@@H](O)[C@@H]1O[C@@H]1O[C@@H](CO)[C@H](O)[C@H]1O | 27.5% | 19.7 µM | inactive | inactive | inactive | inactive |  |  |  |  |
| CC(C)(O)[C@@H]1CC[C@@](C)([C@H]2CC[C@]3(C)[C@@H]2[C@H](O)C[C@@H]2[C@@]4(C)CC[C@H](O)C(C)(C)[C@@H]4[C@@H](O[C@@H]4O[C@H](CO)[C@@H](O)[C@H](O)[C@H]4O[C@@H]4O[C@H](CO)[C@@H](O)[C@H](O)[C@H]4O)C[C@]23C)O1 | -4.95% |  | inactive | inactive | inactive | inactive | 7.4% |  |  |  |
| CC1(C)CC[C@]2(C(=O)O[C@@H]3O[C@H](CO)[C@@H](O)[C@H](O)[C@H]3O)CC[C@]3(C)C(=CC[C@@H]4[C@@]5(C)CC[C@H](O)C(C)(C)[C@@H]5CC[C@]43C)[C@@H]2C1 |  |  | inactive | inactive | inactive | inactive | 43.6% | 9.64 µM |  |  |
| CC(C)=CC/C=C(\C)[C@H]1CC[C@]2(C)[C@@H]1[C@H](O)C[C@@H]1[C@@]3(C)CC[C@H](O[C@@H]4O[C@H](CO)[C@@H](O)[C@H](O)[C@H]4O[C@@H]4O[C@H](CO)[C@@H](O)[C@H](O)[C@H]4O)C(C)(C)[C@@H]3CC[C@]12C |  |  | inactive | inactive | inactive | inactive |  |  |  |  |
| CC(C)=CCC[C@@](C)(O)[C@H]1CC[C@]2(C)[C@@H]1[C@H](O)C[C@@H]1[C@@]3(C)CC[C@H](O[C@@H]4O[C@H](CO)[C@@H](O)[C@H](O)[C@H]4O[C@@H]4O[C@H](CO)[C@@H](O)[C@H](O)[C@H]4O)C(C)(C)[C@@H]3CC[C@]12C |  |  | inactive | inactive | inactive | inactive |  |  |  |  |
| CC(C)=CCC[C@](C)(O)[C@H]1CC[C@]2(C)[C@@H]1[C@H](O)C[C@@H]1[C@@]3(C)CC[C@H](O[C@@H]4O[C@H](CO)[C@@H](O)[C@H](O)[C@H]4O[C@@H]4O[C@H](CO)[C@@H](O)[C@H](O)[C@H]4O)C(C)(C)[C@@H]3CC[C@]12C |  |  | inactive | inactive | inactive | inactive |  |  |  |  |
| CC(C)=CCC[C@](C)(O[C@@H]1O[C@H](CO[C@@H]2O[C@H](CO)[C@@H](O)[C@H](O)[C@H]2O)[C@@H](O)[C@H](O)[C@H]1O)[C@H]1CC[C@]2(C)[C@@H]1[C@H](O)C[C@@H]1[C@@]3(C)CC[C@H](O[C@@H]4O[C@H](CO)[C@@H](O)[C@H](O)[C@H]4O[C@@H]4O[C@H](CO)[C@@H](O)[C@H](O)[C@H]4O)C(C)(C)[C@@H]3CC[C@]12C [GINSENOSIDE RB1] | 7.36% |  | inactive | inactive | inactive | inactive | 10.8% |  |  |  |
| CC(C)=CCC[C@](C)(O[C@@H]1O[C@H](CO)[C@@H](O)[C@H](O)[C@H]1O)[C@H]1CC[C@]2(C)[C@@H]1[C@H](O)C[C@@H]1[C@@]3(C)CC[C@H](O[C@@H]4O[C@H](CO)[C@@H](O)[C@H](O)[C@H]4O[C@@H]4O[C@H](CO)[C@@H](O)[C@H](O)[C@H]4O)C(C)(C)[C@@H]3CC[C@]12C [GINSENOSIDE RD] | 2.88% |  | inactive | inactive | inactive | inactive | -3.54% |  |  |  |
| CC(C)=CCC[C@](C)(O)[C@H]1CC[C@]2(C)[C@@H]1[C@H](O)C[C@@H]1[C@@]3(C)CC[C@H](O)C(C)(C)[C@@H]3[C@@H](O[C@@H]3O[C@H](CO)[C@@H](O)[C@H](O)[C@H]3O[C@@H]3O[C@H](CO)[C@@H](O)[C@H](O)[C@H]3O)C[C@]12C [GINSENOSIDE RF] | 29.5% |  | inactive | inactive | inactive | inactive | 8.94% |  |  |  |
| CC(C)=CCC[C@](C)(O[C@@H]1O[C@H](CO)[C@@H](O)[C@H](O)[C@H]1O)[C@H]1CC[C@]2(C)[C@@H]1[C@H](O)C[C@@H]1[C@@]3(C)CC[C@H](O)C(C)(C)[C@@H]3[C@@H](O[C@@H]3O[C@H](CO)[C@@H](O)[C@H](O)[C@H]3O)C[C@]12C [GINSENOSIDE RG1] | 19% |  | inactive | inactive | inactive | inactive | 14.1% |  |  |  |
| C/C(=C/CC[C@](C)(O)[C@H]1CC[C@]2(C)[C@@H]1[C@H](O)C[C@@H]1[C@@]3(C)CC[C@H](O)C(C)(C)[C@@H]3[C@@H](O[C@@H]3O[C@H](CO)[C@@H](O)[C@H](O)[C@H]3O[C@@H]3O[C@H](CO)[C@@H](O)[C@H](O)[C@H]3O)C[C@]12C)CO [PANAJAPONOL A] | 42% |  |  |  | Active | Active | 20.3% |  | 7.3 µg/mL (≈ 8.93 µM) | 6.3 µg/mL (≈ 7.71 µM) |
| CC[C@H](CC[C@@H](C)[C@H]1CC[C@H]2[C@@H]3CC=C4C[C@@H](O[C@@H]5O[C@H](CO)[C@@H](O)[C@H](O)[C@H]5O)CC[C@]4(C)[C@H]3CC[C@]12C)C(C)C [SITOGLUSIDE] | 21.7% |  | inactive | inactive | inactive | inactive | 7.45% |  |  |  |
| CC1(C)CC[C@]2(C(=O)O[C@@H]3O[C@H](CO)[C@@H](O)[C@H](O)[C@H]3O)CC[C@]3(C)C(=CC[C@@H]4[C@@]5(C)CC[C@H](O[C@@H]6O[C@H](C(=O)O)[C@@H](O[C@H]7O[C@@H](CO)[C@H](O)[C@H]7O)[C@H](O[C@@H]7O[C@H](CO)[C@@H](O)[C@H](O)[C@H]7O)[C@H]6O)C(C)(C)[C@@H]5CC[C@]43C)[C@@H]2C1 [STIPULEANOSIDE R2] | 23.7% |  | inactive | inactive | inactive | inactive | 0.78% |  |  |  |
